Laboratory results as given in ChEMBL document CHEMBL3739271, “Synthesis and evaluation of a series of resveratrol analogues as potent anti-cancer agents that target tubulin” (2015).

Tests used:
Format in all cases: functional
[1] = Cytotoxicity against human SNB19 cells by SRB assay; settings: SNB-19
Summary of the method: (§1)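 NCI 60 human tumor cell line panel, sulforhodamine B (SRB) protein-stain read-out. Compounds were first screened at a single dose of 10^-5 M, and selected compounds were then tested in a five-dose format. GI50 is the drug concentration giving a 50% reduction in net protein increase relative to control cells.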

MV4-11 = assay: Anti-leukemia activity against human MV4-11 cells after 48 hrs by Annexin-V staining; settings: MV4-11, 48 h, read-out: LD50 (the source's name)
Summary of the method: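 MV4-11 AML cells exposed to increasing compound concentrations for 24 and 48 h. Viability measured by Annexin V/7-AAD staining and expressed as percent Annexin V-/7-AAD- cells relative to control. N = 5, error bars SD. LD50 values derived from these curves.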

MDA-MB-468 = assay: Cytotoxicity against human MDA-MB-468 cells by SRB assay; summary of the method: as §1
SR = assay: Cytotoxicity against human SR cells by SRB assay; summary of the method: as §1
CAKI-1 = assay: Cytotoxicity against human CAKI-1 cells by SRB assay; summary of the method: as §1
NCI/ADR-RES = assay: Cytotoxicity against human NCI/ADR-RES cells by SRB assay; summary of the method: as §1
[2] = Cytotoxicity against human OVCAR3 cells by SRB assay; settings: OVCAR-3; summary of the method: as §1
KM12 = assay: Cytotoxicity against human KM12 cells by SRB assay; summary of the method: as §1
A498 = assay: Cytotoxicity against human A498 cells by SRB assay; summary of the method: as §1
[3] = Cytotoxicity against human SF539 cells by SRB assay; settings: SF-539; summary of the method: as §1
[4] = Cytotoxicity against human RPMI8226 cells by SRB assay; settings: RPMI-8226; summary of the method: as §1
[5] = Cytotoxicity against human MOLT4 cells by SRB assay; settings: MOLT-4; summary of the method: as §1
NCI-H23 = assay: Cytotoxicity against human NCI-H23 cells by SRB assay; summary of the method: as §1
U-251 = assay: Cytotoxicity against human U251 cells by SRB assay; summary of the method: as §1
[6] = Cytotoxicity against human SF268 cells by SRB assay; settings: SF-268; summary of the method: as §1
[7] = Cytotoxicity against human HCT15 cells by SRB assay; settings: HCT-15; summary of the method: as §1
ACHN = assay: Cytotoxicity against human ACHN cells by SRB assay; summary of the method: as §1
[8] = Cytotoxicity against human UO31 cells by SRB assay; settings: UO-31; summary of the method: as §1
SK-MEL-28 = assay: Cytotoxicity against human SK-MEL-28 cells by SRB assay; summary of the method: as §1
[9] = Cytotoxicity against human Hs578T cells by SRB assay; settings: Hs-578T; summary of the method: as §1
MCF7 = assay: Cytotoxicity against human MCF7 cells by SRB assay; summary of the method: as §1
MDA-MB-435 = assay: Cytotoxicity against human MDA-MB-435 cells by SRB assay; summary of the method: as §1
M14 = assay: Cytotoxicity against human M14 cells by SRB assay; summary of the method: as §1
[10] = Cytotoxicity against human SNB75 cells by SRB assay; settings: SNB-75; summary of the method: as §1
A549 = assay: Cytotoxicity against human A549 cells by SRB assay; summary of the method: as §1
[11] = Cytotoxicity against human OVCAR4 cells by SRB assay; settings: OVCAR-4; summary of the method: as §1
[12] = Cytotoxicity against human LOXIMVI cells by SRB assay; settings: LOX IMVI
Summary of the method: (§2)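 NCI 60-cell-line panel using sulforhodamine B protein stain. Initial single-dose screen at 10^-5 M, then five-dose testing. GI50 is the drug concentration giving a 50% reduction in net protein increase relative to control cells.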

[13] = Cytotoxicity against human HOP92 cells by SRB assay; settings: HOP-92; summary of the method: as §1
[14] = Cytotoxicity against human IGROV1 cells by SRB assay; settings: IGROV-1; summary of the method: as §2
786-0 = assay: Cytotoxicity against human 786-0 cells by SRB assay; summary of the method: as §1
SK-MEL-5 = assay: Cytotoxicity against human SK-MEL-5 cells by SRB assay; summary of the method: as §1
[15] = Cytotoxicity against human COLO205 cells by SRB assay; settings: COLO 205; summary of the method: as §1
[16] = Cytotoxicity against human HOP62 cells by SRB assay; settings: HOP-62; summary of the method: as §1
CCRF-CEM = assay: Cytotoxicity against human CCRF-CEM cells by SRB assay; summary of the method: as §1
[17] = Cytotoxicity against human HCT116 cells by SRB assay; settings: HCT-116; summary of the method: as §1
NCI-H522 = assay: Cytotoxicity against human NCI-H522 cells by SRB assay; summary of the method: as §1
MDA-MB-231 = assay: Cytotoxicity against human MDA-MB-231 cells by SRB assay; summary of the method: as §1
[18] = Cytotoxicity against human SKOV3 cells by SRB assay; settings: SK-OV-3; summary of the method: as §1
[19] = Cytotoxicity against human HCC2998 cells by SRB assay; settings: HCC 2998; summary of the method: as §1
K562 = assay: Cytotoxicity against human K562 cells by SRB assay; summary of the method: as §1
[20] = Cytotoxicity against human SF295 cells by SRB assay; settings: SF-295; summary of the method: as §1
HT-29 = assay: Cytotoxicity against human HT-29 cells by SRB assay; summary of the method: as §1
[21] = Cytotoxicity against human SW620 cells by SRB assay; settings: SW-620; summary of the method: as §1
[22] = Cytotoxicity against human HL-60(TB) cells by SRB assay; summary of the method: as §2

Question: With COc1ccc(/C=C(/C#N)c2ccc(OC)c(OC)c2)cc1O as the compound, how does the GI50 [1] read?
Answer: 40 nM

Question: And the CC50 (MV4-11)?
Answer: 409 nM

Question: And the GI50 (MDA-MB-468)?
Answer: 40 nM

Question: And the GI50 (SR)?
Answer: 30 nM

Question: What about the GI50 (CAKI-1) of the same compound?
Answer: 420 nM

Question: What about the GI50 (NCI/ADR-RES) of the same compound?
Answer: 20 nM

Question: And the GI50 [2]?
Answer: 20 nM

Question: What about the GI50 (KM12) of the same compound?
Answer: 40 nM

Question: And the GI50 (A498)?
Answer: 20 nM

Question: What about the GI50 [3] of the same compound?
Answer: 20 nM

Question: What about the GI50 [4] of the same compound?
Answer: 50 nM

Question: And the GI50 [5]?
Answer: 70 nM

Question: And the GI50 (NCI-H23)?
Answer: 80 nM

Question: And the GI50 (U-251)?
Answer: 50 nM

Question: And the GI50 [6]?
Answer: 80 nM

Question: And the GI50 [7]?
Answer: 30 nM

Question: What about the GI50 (ACHN) of the same compound?
Answer: 90 nM

Question: What about the GI50 [8] of the same compound?
Answer: 90 nM

Question: What about the GI50 (SK-MEL-28) of the same compound?
Answer: 1270 nM

Question: What about the GI50 [9] of the same compound?
Answer: 30 nM

Question: What about the GI50 (MCF7) of the same compound?
Answer: 30 nM

Question: And the GI50 (MDA-MB-435)?
Answer: < 10 nM

Question: What about the GI50 (M14) of the same compound?
Answer: 20 nM

Question: What about the GI50 [10] of the same compound?
Answer: 20 nM

Question: And the GI50 (A549)?
Answer: 250 nM

Question: What about the GI50 [11] of the same compound?
Answer: 1070 nM

Question: What about the GI50 [12] of the same compound?
Answer: 70 nM

Question: And the GI50 [13]?
Answer: 860 nM

Question: What about the GI50 [14] of the same compound?
Answer: 70 nM

Question: What about the GI50 (786-0) of the same compound?
Answer: 240 nM

Question: And the GI50 (SK-MEL-5)?
Answer: 50 nM

Question: And the GI50 [15]?
Answer: 1260 nM

Question: And the GI50 [16]?
Answer: 30 nM

Question: And the GI50 (CCRF-CEM)?
Answer: 40 nM

Question: And the GI50 [17]?
Answer: 30 nM

Question: And the GI50 (NCI-H522)?
Answer: 10 nM

Question: And the GI50 (MDA-MB-231)?
Answer: 50 nM

Question: And the GI50 [18]?
Answer: 50 nM

Question: And the GI50 [19]?
Answer: 170 nM

Question: What about the GI50 (K562) of the same compound?
Answer: 30 nM

Question: What about the GI50 [20] of the same compound?
Answer: 580 nM

Question: What about the GI50 (HT-29) of the same compound?
Answer: 620 nM

Question: And the GI50 [21]?
Answer: 40 nM

Question: What about the GI50 [22] of the same compound?
Answer: 30 nM
